# Active and inactive are the calls of the source. No cut-off for these calls is given here.
# How the values were obtained:
# Staphylococcus aureus [1] = assay: Antibacterial activity against floxacin and methicillin-resistant Staphylococcus aureus ATCC 25923 after 24 hrs by agar dilution method; type: functional; conditions: ATCC 25923, 24 h
# Klebsiella pneumoniae = assay: Antibacterial activity against Klebsiella pneumoniae after 24 hrs by agar dilution method; type: functional, organism-based
# In short: (§1)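 MIC by agar dilution with doubling dilutions in cation-adjusted Mueller Hinton agar, 50–0.019 range, incubated in air at 35 °C for 24 h. Strains pre-grown on nutrient agar at 37 °C for 24 h, then suspended in normal saline with 0.05% Tween 20 at about 1.0–2.0 × 10⁷ cells/mL, matched to 0.5 McFarland.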
# Enterococcus faecalis = assay: Antibacterial activity against Enterococcus faecalis MTCC 439 after 24 hrs by agar dilution method; type: functional; conditions: MTCC 439, 24 h; in short: as §1
# Escherichia coli = assay: Antibacterial activity against Escherichia coli after 24 hrs by agar dilution method; type: functional, organism-based; in short: as §1
# Pseudomonas aeruginosa = assay: Antibacterial activity against Pseudomonas aeruginosa after 24 hrs by agar dilution method; type: functional, organism-based; in short: as §1
# Staphylococcus aureus [2] = assay: Antibacterial activity against methicillin and vancomycin-resistant Staphylococcus aureus ATCC 29213 after 24 hrs by agar dilution method; type: functional; conditions: ATCC 29213, 24 h
# Staphylococcus aureus [3] = assay: Antibacterial activity against methicillin-resistant Staphylococcus aureus ATCC 70069 after 24 hrs by agar dilution method; type: functional; conditions: ATCC 70069, 24 h
# Streptococcus pyogenes = assay: Antibacterial activity against Streptococcus pyogenes after 24 hrs by agar dilution method; type: functional; in short: as §1
# Bacillus cereus = assay: Antibacterial activity against Bacillus cereus MTCC 430 after 24 hrs by agar dilution method; type: functional; conditions: MTCC 430, 24 h; in short: as §1
Structure (SMILES),MIC (Staphylococcus aureus [1]) [µg/mL],Activity (Klebsiella pneumoniae),MIC (Enterococcus faecalis) [µg/mL],Activity (Escherichia coli),Activity (Pseudomonas aeruginosa),MIC (Staphylococcus aureus [2]) [µg/mL],MIC (Staphylococcus aureus [3]) [µg/mL],MIC (Streptococcus pyogenes) [µg/mL],MIC (Bacillus cereus) [µg/mL]
CC(=O)NC[C@H]1CN(c2ccc(N3CCN(C(=O)C(=O)/C=C/c4cccs4)CC3)c(F)c2)C(=O)O1,0.39,inactive,0.78,inactive,inactive,1.56,0.78,0.39,0.39
CC(=O)NC[C@H]1CN(c2ccc(N3CCN(C(=O)C(=O)/C=C/c4ccsc4)CC3)c(F)c2)C(=O)O1,0.78,inactive,0.78,inactive,inactive,1.56,0.78,0.39,0.78
CC(=O)NC[C@H]1CN(c2ccc(N3CCN(C(=O)C(=O)/C=C/c4ccc(Cl)c(Cl)c4Cl)CC3)c(F)c2)C(=O)O1,> 50,inactive,> 50,inactive,inactive,> 50,> 50,> 50,> 50
CC(=O)NC[C@H]1CN(c2ccc(N3CCN(C(=O)C(=O)/C=C/c4ccco4)CC3)c(F)c2)C(=O)O1,0.39,inactive,0.78,inactive,inactive,3.12,1.56,0.78,0.78
CC(=O)NC[C@H]1CN(c2ccc(N3CCOCC3)c(F)c2)C(=O)O1 [LINEZOLID],1.56,,3.12,,,3.12,1.56,1.56,0.78
CC(=O)NC[C@H]1CN(c2ccc(N3CCN(C(=O)C(=O)/C=C/c4ccc(C)cc4)CC3)c(F)c2)C(=O)O1,0.19,inactive,0.04,inactive,inactive,0.39,0.19,0.09,0.19
CC(=O)NC[C@H]1CN(c2ccc(N3CCN(C(=O)C(=O)/C=C/c4ccc(Cl)cc4)CC3)c(F)c2)C(=O)O1,0.78,inactive,0.78,inactive,inactive,0.78,0.78,0.39,0.39
CC(=O)NC[C@H]1CN(c2ccc(N3CCN(C(=O)C(=O)/C=C/c4ccc(C(F)(F)F)cc4)CC3)c(F)c2)C(=O)O1,0.78,inactive,0.19,inactive,inactive,1.56,0.78,0.19,1.56
CN[C@H](CC(C)C)C(=O)N[C@H]1C(=O)N[C@@H](CC(N)=O)C(=O)N[C@H]2C(=O)N[C@H]3C(=O)N[C@H](C(=O)N[C@H](C(=O)O)c4cc(O)cc(O)c4-c4cc3ccc4O)[C@H](O)c3ccc(c(Cl)c3)Oc3cc2cc(c3O[C@@H]2O[C@H](CO)[C@@H](O)[C@H](O)[C@H]2O[C@H]2C[C@](C)(N)[C@H](O)[C@H](C)O2)Oc2ccc(cc2Cl)[C@H]1O [VANCOMYCIN],0.39,,0.78,,,1.56,6.25,0.39,0.19
CC(=O)NC[C@H]1CN(c2ccc(N3CCN(C(=O)C(=O)/C=C/c4ccc(F)c(F)c4)CC3)c(F)c2)C(=O)O1,0.78,inactive,0.78,inactive,inactive,3.12,1.56,0.78,0.39
CC(=O)NC[C@H]1CN(c2ccc(N3CCN(C(=O)C(=O)/C=C/c4ccc(F)cc4)CC3)c(F)c2)C(=O)O1,0.78,inactive,0.78,inactive,inactive,1.56,0.78,0.39,0.39
CC(=O)NC[C@H]1CN(c2ccc(N3CCN(C(=O)C(=O)/C=C/c4ccccc4)CC3)c(F)c2)C(=O)O1,0.78,inactive,0.78,inactive,inactive,0.78,0.39,0.39,0.39

# From ChEMBL document CHEMBL1154367, “Novel 4-N-substituted aryl but-3-ene-1,2-dione derivatives of piperazinyloxazolidinones as antibacterial agents” (2009)
